# Test results published in ChEMBL document CHEMBL5543170, “Identification of Potent and Selective Inhibitors of Acanthamoeba: Structural Insights into Sterol 14α-Demethylase as a Key Drug Target” (J Med Chem, 2024).
# Activity calls are given as the source filed them. The calls are words filed in the database; no cut-off is given here.
# Experiments:
# [1] = (§1) Catalytic inhibition of Acanthamoeba castellanii CYP51 expressed in Escherichia coli HMS-174 (DE3) cells assessed as inhibition of substrate induced 14alpha-demthylation using obtusifoliol as substrate incubated for 1 hr in presence of NADPH-CYP450 reductase by RP-HPLC analysis
# [2] = system: Acanthamoeba castellanii; test: as §1, with “as substrate at […] incubated for” for “as substrate incubated for”, “RP-HPLC analysis relative to control” for “RP-HPLC analysis”; settings: dose 1.5 µM
# [3] = system: Acanthamoeba castellanii; test: Anti-amoebic activity against Acanthamoeba castellanii ATCC 50491 assessed as inhibition of amoebic growth incubated for 48 hrs by resazurin dye based microtiter plate analysis; format: functional
# How it was run: (§2)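 Trophozoites kept axenically in PYG medium at 28 °C, grown to confluence for 48 h, then diluted to 5 × 10^4 trophozoites/mL (1 × 10^4 cells per well). Azoles added from DMSO stocks via PYG to final 0.03125–64 μg/mL (twofold series); 1% DMSO controls. Incubated 48 h at 28 °C, then 0.02% resazurin added for a further 48 h. Purple-to-pink change scored as respiring cells; MIC in triplicate.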
# [4] = system: Acanthamoeba polyphaga; test: Anti-amoebic activity against Acanthamoeba polyphaga ATCC 30461 assessed as inhibition of amoebic growth incubated for 48 hrs by resazurin dye based microtiter plate analysis; format: functional; how it was run: as §2
# [5] = Binding affinity to Acanthamoeba castellanii CYP51 expressed in Escherichia coli HMS-174 (DE3) cells assessed as dissociation constant by UV-Visible spectrophotometry
# [6] = system: Acanthamoeba castellanii; test: Substrate activity at Acanthamoeba castellanii CYP51 expressed in Escherichia coli HMS-174 (DE3) cells assessed as Kcat measured after 20 mins by Michaelis-Menten analysis
# How it was run: (§3)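 Full-length His6-tagged CYP51, purified by Ni-NTA, Q- and CM-Sepharose, reconstituted with rat CPR (0.5 μM P450, 2 μM CPR), 37 °C. […] Rates as nmol product/min/nmol P450 vs total substrate, fitted to Michaelis–Menten hyperbola; triplicate, mean ± SD.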
# [7] = system: Acanthamoeba castellanii; test: Substrate activity at Acanthamoeba castellanii CYP51 expressed in Escherichia coli HMS-174 (DE3) cells assessed as Kcat/Km measured after 20 mins by Michaelis-Menten analysis; how it was run: as §3
# [8] = system: Acanthamoeba castellanii; test: Substrate activity at Acanthamoeba castellanii CYP51 expressed in Escherichia coli HMS-174 (DE3) cells assessed as Km measured after 20 mins by Michaelis-Menten analysis; how it was run: as §3
# [9] = system: Acanthamoeba castellanii; test: Substrate activity at Acanthamoeba castellanii CYP51 expressed in Escherichia coli HMS-174 (DE3) cells assessed as Kcat measured after 60 sec by Michaelis-Menten analysis; how it was run: as §3
# [10] = system: Acanthamoeba castellanii; test: Substrate activity at Acanthamoeba castellanii CYP51 expressed in Escherichia coli HMS-174 (DE3) cells assessed as Km measured after 60 sec by Michaelis-Menten analysis; how it was run: as §3
# [11] = system: Acanthamoeba castellanii; test: Substrate activity at Acanthamoeba castellanii CYP51 expressed in Escherichia coli HMS-174 (DE3) cells assessed as Kcat/Km measured after 60 sec by Michaelis-Menten analysis; how it was run: as §3
Structure (SMILES),inhibition [2],MIC [3],MIC [4],further results
O=C([C@@H](c1ccc(Cl)cc1)c1cccnc1)N1CCN(c2ccc(C(F)(F)F)cc2)CC1,,,,IC50 [1]: 5500 nM
CC(C)(C#N)c1cc(Cn2cncn2)cc(C(C)(C)C#N)c1,inactive,,,
O=C(N[C@@H](Cn1ccnc1)c1ccc(Cl)cc1Cl)c1ccc(-c2nnc(-c3ccccc3)o2)cc1,,4 µM,> 64 µg/mL,
N#Cc1ccc(COc2ccc(C#Cc3ccc(C(F)(F)[C@](O)(Cn4cnnn4)c4ccc(F)cc4F)nc3)cc2)cc1 [VT-1598],,0.077 µM,0.425 µM,IC50 [1]: 250 nM
CC(C)=CCC[C@@H](C)[C@H]1CC[C@@]2(C)C3=C(CC[C@]12C)[C@@]1(C)CC[C@H](O)C(C)(C)[C@@H]1CC3 [LANOSTEROL],,,,Kd [5]: 1220 nM; kcat [6]: 6.1 min⁻¹; kcat/Km [7]: 0.12 µM⁻¹ min⁻¹; Km [8]: 52 µM
N#Cc1ccc(C(c2ccc(C#N)cc2)n2cncn2)cc1,inactive,,,
C[C@@H](c1ncncc1F)[C@](O)(Cn1cncn1)c1ccc(F)cc1F [VORICONAZOLE],85%,0.09 µM,0.75 µM,IC50 [1]: 450 nM
Clc1ccc(COC(Cn2ccnc2)c2ccc(Cl)cc2Cl)c(Cl)c1 (stereo not given),25%,,,
C[C@@H](c1nc(-c2ccc(C#N)cc2)cs1)[C@](O)(Cn1cncn1)c1ccc(F)cc1F,inactive,,,
O[C@@](Cn1cnnn1)(c1ccc(F)cc1F)C(F)(F)c1ccc(-c2ccc(OCC(F)(F)F)cc2)cn1 [OTESECONAZOLE],,0.057 µM,0.114 µM,
CC[C@@H]([C@H](C)O)n1ncn(-c2ccc(N3CCN(c4ccc(OC[C@@H]5CO[C@@](Cn6cncn6)(c6ccc(F)cc6F)C5)cc4)CC3)cc2)c1=O,inactive,,,
FC(F)(F)c1ccc(N(c2cccnc2)C2CCN(c3ccc(C(F)(F)F)cn3)CC2)cc1,,,,IC50 [1]: 1300 nM
O=C(N[C@@H](Cn1ccnc1)c1ccc(-c2ccc(F)cc2)cc1F)c1ccc(-c2nnc(-c3ccccc3)o2)cc1,,> 64 µg/mL,> 64 µg/mL,
C=C(CC[C@@H](C)[C@H]1CC[C@@]2(C)C3=C(CC[C@]12C)[C@@]1(C)CC[C@H](O)[C@@H](C)[C@@H]1CC3)C(C)C [OBTUSIFOLIOL],,,,kcat [9]: 30.8 min⁻¹; Kd [5]: 30 nM; Km [10]: 2.7 µM; kcat/Km [11]: 11.4 µM⁻¹ min⁻¹
CC(=O)N1CCN(c2ccc(OCC3COC(Cn4ccnc4)(c4ccc(Cl)cc4Cl)O3)cc2)CC1 (stereo not given),inactive,,,
Clc1ccccc1C(c1ccccc1)(c1ccccc1)n1ccnc1,82%,,,
